Experimental data published in ChEMBL document CHEMBL5303300, “EUbOPEN Chemogenomics Library - Multiplex” (2023).
“And” between values parts separate entries of the source, which are not always exact repeats. Identical values can stand only once.

Assays:
Assay type in all cases: toxicity, cell-based
U2OS = experiment: Multiplex assay against U2OS; conditions: human, number of replicates 2
Outline: (§1)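 Hoechst33342, BioTracker Green Microtubule Cytoskeleton Dye, MitoTracker Red and Annexin V Alexa Fluor 680 were added to live cells at seeding, and imaging on a CQ1 microscope at 37°C and 5% CO2 followed compound addition. Gating by CellPathfinder machine learning separated cells into Hoechst high-intensity objects or normal cells, then normal cells into healthy, pyknosed or fragmented nuclei, then pyknosed cells into mitotic or apoptotic. Per cents of healthy-nucleus cells are reported for the tubulin, mitochondrial-mass and membrane-permeability phenotypes.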

Fibroblast = experiment: Multiplex assay against human fibroblast; conditions: number of replicates 2; outline: as §1
HEK-293T = experiment: Multiplex assay against HEK293T; conditions: human, number of replicates 2; outline: as §1
[1] = 12 h, 1 µM, compound concentration 1 uM
[2] = 12 h, 10 µM, compound concentration 10 uM
[3] = 24 h, 1 µM, compound concentration 1 uM
[4] = 24 h, 10 µM, compound concentration 10 uM
[5] = 48 h, 1 µM, compound concentration 1 uM
[6] = 48 h, 10 µM, compound concentration 10 uM

For CS(=O)(=O)c1ccc(C(=O)Nc2ccc(F)c(COc3ccc(Br)cc3CN3CC[C@H](O)C3)c2)c(Cl)c1.O=CO, the “Population Apoptotic (%)” value (U2OS; [1]) was 60%, the “Population Healthy Nuclei (%)” value (U2OS; [1]) was 60% and 82% and the “Population Normal (%)” value (U2OS; [1]) was 100%. For the same compound, the “Population Pyknosed Nuclei (%)” value (U2OS; [1]) was 10%, the “Population Apoptotic (%)” value (U2OS; [2]) was 91% and 68% and the “Population Healthy Nuclei (%)” value (U2OS; [2]) was 41% and 73%. For the same compound, the “Population Normal (%)” value (U2OS; [2]) was 100% and 98%, the “Population Pyknosed Nuclei (%)” value (U2OS; [2]) was 22% and the “Population Apoptotic (%)” value (U2OS; [3]) was 77% and 65%. For the same compound, the “Population Healthy Nuclei (%)” value (U2OS; [3]) was 62% and 84%, the “Population Normal (%)” value (U2OS; [3]) was 100% and the “Population Pyknosed Nuclei (%)” value (U2OS; [3]) was 13%. For the same compound, the “Population Apoptotic (%)” value (U2OS; [4]) was 71% and 92%, the “Population Healthy Nuclei (%)” value (U2OS; [4]) was 61% and 47% and the “Population Normal (%)” value (U2OS; [4]) was 98% and 100%. The “Population Apoptotic (%)” value (U2OS; [5]) was 100% and 93%, the “Population Healthy Nuclei (%)” value (U2OS; [5]) was 67% and 88% and the “Population Normal (%)” value (U2OS; [5]) was 100%. For the same compound, the “Population Pyknosed Nuclei (%)” value (U2OS; [5]) was 9%, the “Population Apoptotic (%)” value (U2OS; [6]) was 94% and 89% and the “Population Healthy Nuclei (%)” value (U2OS; [6]) was 23% and 51%. The “Population Normal (%)” value (U2OS; [6]) was 97% and 100%, the “Population Pyknosed Nuclei (%)” value (U2OS; [6]) was 41% and 39% and the “Population Apoptotic (%)” value (Fibroblast; [1]) was 42% and 43%. For the same compound, the “Population Fragmented Nuclei (%)” value (Fibroblast; [1]) was 7% and 9%, the “Population Healthy Nuclei (%)” value (Fibroblast; [1]) was 63% and 67% and the “Population Hoechst High Intensity Objects (%)” value (Fibroblast; [1]) was 0%. For the same compound, the “Population Normal (%)” value (Fibroblast; [1]) was 100%, the “Total Cell Count” value (Fibroblast; [1]) was 217 and 239 and the “Population Apoptotic (%)” value (Fibroblast; [2]) was 42% and 43%. For the same compound, the “Population Fragmented Nuclei (%)” value (Fibroblast; [2]) was 21%, the “Population Healthy Nuclei (%)” value (Fibroblast; [2]) was 50% and 52% and the “Population Hoechst High Intensity Objects (%)” value (Fibroblast; [2]) was 0%. The “Population Normal (%)” value (Fibroblast; [2]) was 100% and 99%, the “Total Cell Count” value (Fibroblast; [2]) was 194 and 258 and the “Population Apoptotic (%)” value (Fibroblast; [3]) was 42% and 57%. The “Population Fragmented Nuclei (%)” value (Fibroblast; [3]) was 10% and 14%, the “Population Healthy Nuclei (%)” value (Fibroblast; [3]) was 64% and 69% and the “Population Hoechst High Intensity Objects (%)” value (Fibroblast; [3]) was 0%. The “Population Normal (%)” value (Fibroblast; [3]) was 100% and 99%, the “Total Cell Count” value (Fibroblast; [3]) was 220 and 253 and the “Population Apoptotic (%)” value (Fibroblast; [4]) was 72% and 81%. For the same compound, the “Population Fragmented Nuclei (%)” value (Fibroblast; [4]) was 15%, the “Population Healthy Nuclei (%)” value (Fibroblast; [4]) was 62% and 52% and the “Population Hoechst High Intensity Objects (%)” value (Fibroblast; [4]) was 0%. For the same compound, the “Population Normal (%)” value (Fibroblast; [4]) was 100% and 99%, the “Total Cell Count” value (Fibroblast; [4]) was 197 and 255 and the “Population Apoptotic (%)” value (Fibroblast; [5]) was 71% and 78%. For the same compound, the “Population Fragmented Nuclei (%)” value (Fibroblast; [5]) was 18% and 14%, the “Population Healthy Nuclei (%)” value (Fibroblast; [5]) was 64% and 73% and the “Population Hoechst High Intensity Objects (%)” value (Fibroblast; [5]) was 0%. For the same compound, the “Population Normal (%)” value (Fibroblast; [5]) was 99%, the “Total Cell Count” value (Fibroblast; [5]) was 244 and 243 and the “Population Apoptotic (%)” value (Fibroblast; [6]) was 88%. The “Population Fragmented Nuclei (%)” value (Fibroblast; [6]) was 20% and 15%, the “Population Healthy Nuclei (%)” value (Fibroblast; [6]) was 58% and 63% and the “Population Hoechst High Intensity Objects (%)” value (Fibroblast; [6]) was 0%. The “Population Normal (%)” value (Fibroblast; [6]) was 100% and 98%, the “Total Cell Count” value (Fibroblast; [6]) was 178 and 242 and the “Population Apoptotic (%)” value (HEK-293T; [1]) was 55% and 45%. The “Population Healthy Nuclei (%)” value (HEK-293T; [1]) was 81% and 82%, the “Population Mitotic Cells (%)” value (HEK-293T; [1]) was 44% and 54% and the “Population Normal (%)” value (HEK-293T; [1]) was 94% and 93%. The “Total Cell Count” value (HEK-293T; [1]) was 519 and 629, the “Population Apoptotic (%)” value (HEK-293T; [2]) was 61% and 58% and the “Population Healthy Nuclei (%)” value (HEK-293T; [2]) was 87% and 82%. For the same compound, the “Population Normal (%)” value (HEK-293T; [2]) was 91% and 88%, the “Total Cell Count” value (HEK-293T; [2]) was 484 and 427 and the “Population Apoptotic (%)” value (HEK-293T; [3]) was 60% and 47%. The “Population Healthy Nuclei (%)” value (HEK-293T; [3]) was 80% and 83%, the “Population Mitotic Cells (%)” value (HEK-293T; [3]) was 52% and the “Population Normal (%)” value (HEK-293T; [3]) was 92% and 93%. For the same compound, the “Total Cell Count” value (HEK-293T; [3]) was 796 and 885, the “Population Apoptotic (%)” value (HEK-293T; [4]) was 69% and 68% and the “Population Healthy Nuclei (%)” value (HEK-293T; [4]) was 85% and 79%. For the same compound, the “Population Mitotic Cells (%)” value (HEK-293T; [4]) was 30%, the “Population Normal (%)” value (HEK-293T; [4]) was 90% and 91% and the “Total Cell Count” value (HEK-293T; [4]) was 489 and 456. For the same compound, the “Population Apoptotic (%)” value (HEK-293T; [5]) was 29% and 26%, the “Population Healthy Nuclei (%)” value (HEK-293T; [5]) was 83% and 86% and the “Population Mitotic Cells (%)” value (HEK-293T; [5]) was 70% and 73%. For the same compound, the “Population Normal (%)” value (HEK-293T; [5]) was 89% and 92%, the “Total Cell Count” value (HEK-293T; [5]) was 1639 and 1757 and the “Population Apoptotic (%)” value (HEK-293T; [6]) was 74% and 55%. The “Population Healthy Nuclei (%)” value (HEK-293T; [6]) was 82% and 85%, the “Population Mitotic Cells (%)” value (HEK-293T; [6]) was 25% and 44% and the “Population Normal (%)” value (HEK-293T; [6]) was 86% and 90%. For the same compound, the “Total Cell Count” value (HEK-293T; [6]) was 548 and 631.
